Measurements reported in ChEMBL document CHEMBL1149254, “The discovery of orally active triaminotriazine aniline amides as inhibitors of p38 MAP kinase” (J Med Chem, 2004).

Experiments:
[1] = molecular target: Mitogen-activated protein kinase 14 (Homo sapiens, UniProt Q16539); assay: Inhibition of human p38-alpha expressed in Escherichia coli
THP-1 = assay: Inhibition of LPS-induced TNFalpha production in human THP1 cells by ELISA; type: functional, cell-based
Method in brief: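 THP-1 cells grown in RPMI 1640 with 10% FBS, 40000 cells/well. Compound or vehicle was added (1% DMSO final), then LPS at 1 μg/mL final. Cells were incubated overnight at 37 °C, 5% CO2. TNF in the supernatant was measured by sandwich ELISA: anti-human TNF capture, biotinylated polyclonal detection, streptavidin-peroxidase read-out.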

Chain of Mitogen-activated protein kinase 14 (Q16539 whole entry): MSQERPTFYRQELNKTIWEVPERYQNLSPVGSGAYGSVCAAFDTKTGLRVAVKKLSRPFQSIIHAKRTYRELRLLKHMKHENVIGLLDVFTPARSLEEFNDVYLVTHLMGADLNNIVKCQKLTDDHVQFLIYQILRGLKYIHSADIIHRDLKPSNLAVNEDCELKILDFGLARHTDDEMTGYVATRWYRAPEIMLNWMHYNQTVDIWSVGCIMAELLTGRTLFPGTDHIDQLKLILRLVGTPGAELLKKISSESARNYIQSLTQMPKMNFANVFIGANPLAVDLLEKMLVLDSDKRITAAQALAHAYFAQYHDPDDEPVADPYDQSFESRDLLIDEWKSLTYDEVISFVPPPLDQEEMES

SMILES | IC50 [1] | IC50 (THP-1)
Cc1ccc(C(N)=O)cc1Nc1nc(N[C@H]2CCNC2)nc(N(C)CC2CCCCC2)n1 | 250 nM | 1300 nM
Cc1ccc(C(N)=O)cc1Nc1nc(NC[C@@H]2CC[C@H]3C[C@@H]2C3(C)C)nc(N2CCCN(C)CC2)n1 | 1420 nM | –
CONC(=O)c1ccc(C)c(Nc2nc(N[C@H]3CCNC3)nc(N(C)CC(C)(C)C)n2)c1 | 8 nM | 16 nM
Cc1ccc(C(N)=O)cc1Nc1nc(NCCc2ccc(F)cc2)nc(N[C@H]2CCNC2)n1 | 227 nM | > 5000 nM
Cc1ccc(C(=O)O)cc1Nc1nc(N(C)CC(C)(C)C)nc(N2CCCN(C)CC2)n1 | > 1000 nM | –
Cc1ccc(C(=O)NC2CCCC2)cc1Nc1nc(N[C@H]2CCNC2)nc(N(C)CC(C)(C)C)n1 | 100 nM | 130 nM
Cc1ccc(C(=O)NO)cc1Nc1nc(N[C@H]2CCNC2)nc(N(C)CC(C)(C)C)n1 | 16 nM | 150 nM

The remaining compounds from weak to strong by IC50 [1], led by results:

IC50 [1] | IC50 (THP-1) | SMILES
5900 nM | – | Cc1ccc(C(N)=O)cc1Nc1nc(N)nc(NC[C@@H]2CC[C@H]3C[C@@H]2C3(C)C)n1
1360 nM | 1700 nM | Cc1ccc(C(N)=O)cc1Nc1nc(NC[C@@H]2CC[C@H]3C[C@@H]2C3(C)C)nc(N2CCCNCC2)n1
264 nM | 680 nM | COCCNC(=O)c1ccc(C)c(Nc2nc(N[C@H]3CCNC3)nc(N(C)CC(C)(C)C)n2)c1
53 nM | 1100 nM | Cc1ccc(C(N)=O)cc1Nc1nc(NC[C@@H]2CC[C@H]3C[C@@H]2C3(C)C)nc(N[C@H]2CCNC2)n1
51 nM | 150 nM | Cc1ccc(C(=O)NC(C)C)cc1Nc1nc(N[C@H]2CCNC2)nc(N(C)CC(C)(C)C)n1
